Here are results for 1 molecule from ChEMBL document CHEMBL3526060, “Impact of hydrolysis-mediated clearance on the pharmacokinetics of novel anaplastic lymphoma kinase inhibitors” (Drug Metab Dispos, 2013).

The test system of series [1] is Plasma. Kind of series: Drug metabolism in CD-1 mouse plasma assessed as hydrolysis metabolite formation rate by LC-MS/MS analysis. The series is classed as ADME, cell-free. A digest of the protocol: (§1)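 Mouse plasma depletion kinetics at 37 °C, substrate range 0.0023–5 µM, up to 3 h; samples quenched into acetonitrile/tolbutamide, LC-MS/MS. CLint per concentration from t1/2; apparent Vmax and Km fitted by nonlinear regression to Michaelis-Menten, formation rate simulated from fit; mean of two replicates.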

Series [2] can be described thus: Plasma clearance in CD-1 mouse at 2 mg/kg, iv administered as single bolus dose by LC-MS/MS analysis. More on the design: dose 2 mg/kg, route intravenous. Format: ADME, organism-based. A digest of the protocol: (§2)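 Single 2 mg/kg IV bolus via lateral tail vein to male CD-1 mice. Mice euthanized at 0.083–24 h, 3 per time point (27 animals); cardiac-puncture blood into heparin on ice, plasma spun at 4 °C and immediately extracted with acetonitrile/0.1% formic acid plus IS, LC-MS/MS. Noncompartmental CL = Dose/AUC0–inf, t1/2 = 0.693/k, Vss from AUMC/AUC, MRT = Vss/CL.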

Series [3] can be described thus: Half life in CD-1 mouse at 2 mg/kg, iv administered as single bolus dose by LC-MS/MS analysis. Format: ADME, organism-based. More on the design: dose 2 mg/kg, route intravenous. The settings on record: in vivo. Put shortly: as §2
Series [4] in a line: Volume of distribution at steady state in CD-1 mouse at 2 mg/kg, iv administered as single bolus dose by LC-MS/MS analysis. More on the design: dose 2 mg/kg, route intravenous. Format: ADME, organism-based. The settings on record: in vivo, read-out: Vdss. Put shortly: as §2
Series [5] in a line: Ratio of drug level in blood to plasma in CD-1 mouse at 1 uM treated 20 mins after amide hydrolysis inhibitor DFP challenge measured after 1 hr by LC-MS/MS analysis. The settings on record: whole blood. Format: ADME. A digest of the protocol: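 Fresh whole blood pre-incubated 20 min with 100 µM DFP, warmed to 37 °C, spiked to 1 µM, incubated 1 h, then plasma separated; reference plasma spiked at 1 µM. Extracted with 6 volumes acetonitrile/IS, LC-MS/MS; ratio = reference plasma peak area / treated plasma peak area.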

Series [6] in a line: In vitro half life in CD-1 mouse plasma at 0.83 uM by LC-MS/MS analysis. The series is classed as ADME, cell-free. Put shortly: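 Screening stability: compound at 0.83 µM in mouse plasma at 37 °C, up to 3 h; timed aliquots quenched into acetonitrile with tolbutamide IS, centrifuged, LC-MS/MS; half-life from depletion, CLint = (0.693/t1/2)/plasma concentration.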
Series [7] can be described thus: Fraction unbound in CD-1 mouse plasma after 7 hrs by equilibrium dialysis method. Format: ADME, cell-free. A digest of the protocol: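 Mouse plasma pre-treated 20 min with 100 µM DFP to block hydrolysis, spiked at 0.1, 0.5 or 2 µM, equilibrium dialysis against PBS for 7 h at 37 °C, 5% CO2, triplicate; matrix-matched samples extracted with acetonitrile/IS, LC-MS/MS; fu = buffer/plasma concentration.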

Series [8] can be described thus: AUC (0 to infinity) in CD-1 mouse at 2 mg/kg, iv administered as single bolus dose by LC-MS/MS analysis. More on the design: time infinity, dose 2 mg/kg, route intravenous. Format: ADME, organism-based. The note with it: plasma. A digest of the protocol:
as §2

For series [9], the system named is Plasma. Kind of series: Drug metabolism in CD-1 mouse plasma assessed as maximum intrinsic clearance for hydrolysis metabolite formation by LC-MS/MS analysis. Format: ADME, cell-free. Put shortly:
as §1

Series [10] is described as follows: Mean residence time in CD-1 mouse at 2 mg/kg, iv administered as single bolus dose by LC-MS/MS analysis. More on the design: dose 2 mg/kg, route intravenous. The note with it: in vivo. The series is classed as ADME, organism-based. Put shortly: as §2
A short description of series [11]: Fraction unbound in CD-1 mouse liver microsomes after 7 hrs by equilibrium dialysis method. The series is classed as ADME. A digest of the protocol: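 Equilibrium dialysis of 0.25 mg/mL mouse liver microsomes in phosphate buffer against PBS, 7 h at 37 °C, 5% CO2, test compound 0.1, 0.5 or 2 µM, triplicate; LC-MS/MS; fraction unbound = buffer/microsome concentration.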
A general note: Liver microsomes are a subcellular fraction often used to study metabolism.

A short description of series [12]: Drug metabolism in CD-1 mouse NADPH-fortified liver microsomes assessed as hydrolysis metabolite formation rate by LC-MS/MS analysis. Format: ADME. Put shortly:
(§3)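 Mouse liver microsomes 0.25 mg/mL in 0.1 M phosphate pH 7.4, with or without 1 mM NADPH, substrate 0.0023–5 µM; sampling to 40 min into acetonitrile/IS, LC-MS/MS depletion. Hydrolysis Vmax/Km solved from no-NADPH incubations, then NADPH-dependent constants; metabolite formation rate simulated from fitted constants; duplicates.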

Series [13] can be described thus: Drug metabolism in CD-1 mouse liver microsomes assessed as hydrolysis metabolite formation rate by LC-MS/MS analysis. The series is classed as ADME. A digest of the protocol: as §3

The term Km denotes the concentration of substrate that gives half-maximal velocity. As a reminder, the clearance is a measure of how efficiently the substance is removed, as volume per time. A lower clearance goes with a low capacity for elimination. By half-life is commonly meant how long it takes for the measured level to halve. Low readings indicate rapid decline, high ones slow decline. Broadly, the fraction unbound is free concentration divided by total concentration. Low readings indicate little free substance, high ones much free substance. As usually defined, the AUC(0-inf) is the area under the concentration-time curve extrapolated to infinity. Usually MRT stands for the average time that molecules of a dose stay in the body.

As to `CC(C)NC(=O)[C@H]1CC[C@@H](n2/c(=N/C(=O)c3cc(F)cc(F)c3)[nH]c3ccc(CN4CCC(C(C)(C)O)CC4)cc32)CC1`, the “Vmax(app)” value in the series with Plasma [1] was 3.81 pmol/min/mL; in series [12], 143 pmol/min/mg; in [13], 5.12 pmol/min/mg. For the same molecule, the Michaelis constant (Km) is 0.357 µM with Plasma [1] (read-out: Km(app)), 0.936 µM in series [12] (read-out: Km(app)) and 0.0292 µM in series [13] (read-out: Km(app)). The same molecule gave a clearance in [2] of 58.5 mL/min/kg. Also, in series [3], the half-life was 1.01 h. For the same molecule, the Vd in series [4] turned out to be 4.49 L/kg. The blood plasma ratio at 1 h, 1 µM in series [5] was 0.9. Further, the half-life at 0.83 µM in series [6] was 2.9 h. Also, the fraction unbound at 7 h in series [7] was 0.046; in [11], 0.53. Also, in series [8], the AUC(0-inf) is 0.957 µM·h. Besides, in the series with Plasma [9], the CL was 10.7 uL/min.ml. In addition, the MRT in series [10] is 1.28 h.
